Results on one molecule are retold here after ChEMBL document CHEMBL5653606 (J Pharmacol Exp Ther, 2011).

Activity calls are given as the source filed them.

The target of series [1] is T1, Fatty-acid amide hydrolase 1 (Rattus norvegicus, UniProt P97612).
T1 sequence (P97612 whole entry): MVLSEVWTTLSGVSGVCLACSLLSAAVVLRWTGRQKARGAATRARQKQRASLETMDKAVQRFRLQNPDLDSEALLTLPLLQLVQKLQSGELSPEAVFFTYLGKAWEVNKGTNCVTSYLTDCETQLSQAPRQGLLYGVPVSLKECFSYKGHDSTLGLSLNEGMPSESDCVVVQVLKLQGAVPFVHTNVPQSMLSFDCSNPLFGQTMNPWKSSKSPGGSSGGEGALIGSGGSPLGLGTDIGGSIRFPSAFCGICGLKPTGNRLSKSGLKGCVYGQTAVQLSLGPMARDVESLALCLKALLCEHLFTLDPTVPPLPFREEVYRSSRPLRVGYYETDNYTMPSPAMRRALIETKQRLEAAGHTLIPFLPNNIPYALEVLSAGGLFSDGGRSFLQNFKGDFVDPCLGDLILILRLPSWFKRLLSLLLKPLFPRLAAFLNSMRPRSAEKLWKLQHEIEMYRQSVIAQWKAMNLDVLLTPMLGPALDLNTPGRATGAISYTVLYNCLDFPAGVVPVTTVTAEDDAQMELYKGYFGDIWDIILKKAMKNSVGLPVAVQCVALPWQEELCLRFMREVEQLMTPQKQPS
Nature of the series: Inhibition of rat FAAH assessed as kinact/Ki ratio incubated for 15 min in presence of glutamate dehydrogenase by 384-well format microplate reader assay.

Series [2] deals with T2, Fatty-acid amide hydrolase 1 (Rattus norvegicus) (UniProt P97612).
T2 sequence (whole entry): T1 sequence (P97612 whole entry)
The series can be described thus: In vivo inhibition of FAAH in CFA induced Sprague-Dawley rat plasma assessed as elevation of OEA level at 1 mg/kg, po measured for 1 to 24 hrs. Format: functional, organism-based. The conditions noted are these: time 1-24 hrs.

A short description of series [3]: Plasma concentration in CFA induced Sprague-Dawley rat at 0.1 mg/kg, po by LC/MS analysis. In kind it is ADME, organism-based. The following applies: in vivo.
The nature of series [4]: Plasma concentration in rat at 1 mg/kg, po administered for 4 hrs by LC/MS analysis. In kind it is ADME, organism-based. In short, it runs like this:
(§1)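 Male Sprague-Dawley rats received a single oral dose of 1 mg/kg. Plasma (ng/ml) and brain (ng/g tissue) drug levels were measured at 1, 2, 4, 8 and 24 h after dosing.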

Series [5] deals with Rattus norvegicus. Nature of the series: Antihyperalgesic activity in CFA induced Sprague-Dawley rat assessed as partial reduction of mechanical allodynia at 3 mg/kg, po in presence of CB1 antagonist SR141716 by von frey test. Format: functional, organism-based. The method in brief:
(§2)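 Male Sprague-Dawley rats (200–250 g) given 150 μl CFA (1 mg/ml in mineral oil) intraplantar in the hind paw. Mechanical paw withdrawal thresholds read with Von Frey hairs on day 5 postinjection. Dosed orally as nanocrystalline suspension in 2% polyvinylpyrrolidone/0.15% SDS in water, 10 ml/kg. PWTs taken 4 h postdose for dose-response, or at 1, 2, 4, 8, 24 h for time course.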

The target of series [6] is T2, Fatty-acid amide hydrolase 1 (Rattus norvegicus). The series can be described thus: In vivo inhibition of FAAH in CFA induced Sprague-Dawley rat brain at 1 mg/kg, po measured for 1 to 24 hrs. In kind it is functional, organism-based. The following applies: time 1-24 hrs. The method in brief: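 Brain and blood leukocyte membrane fractions from CFA rats after oral dosing. FAAH activity measured with 3H-labeled AEA substrate, quantifying released 3H-ethanolamine; n = 3 rats/group. Time course sampled at 1, 2, 4, 8, 24 h after 1 mg/kg.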

Series [7] has the same target. Nature of the series: In vivo inhibition of FAAH in CFA induced Sprague-Dawley rat plasma at 1 mg/kg, po measured for 1 to 24 hrs. In kind it is functional, organism-based. The following applies: time 1-24 hrs.
The nature of series [8]: Ratio of drug concentration in rat brain to plasma at 1 mg/kg, po administered for 4 hrs by LC/MS analysis. Format: ADME, organism-based. The conditions noted are these: brain and plasma. The method in brief: as §1
Series [9] deals with T2, Fatty-acid amide hydrolase 1 (Rattus norvegicus). Nature of the series: In vivo inhibition of FAAH in CFA induced Sprague-Dawley rat plasma assessed as elevation of PEA level at 1 mg/kg, po measured for 1 to 24 hrs. In kind it is functional, organism-based. The following applies: time 1-24 hrs.
Series [10] addresses T3, Fatty-acid amide hydrolase 1 (Mus musculus) (UniProt O08914).
T3 sequence (whole entry): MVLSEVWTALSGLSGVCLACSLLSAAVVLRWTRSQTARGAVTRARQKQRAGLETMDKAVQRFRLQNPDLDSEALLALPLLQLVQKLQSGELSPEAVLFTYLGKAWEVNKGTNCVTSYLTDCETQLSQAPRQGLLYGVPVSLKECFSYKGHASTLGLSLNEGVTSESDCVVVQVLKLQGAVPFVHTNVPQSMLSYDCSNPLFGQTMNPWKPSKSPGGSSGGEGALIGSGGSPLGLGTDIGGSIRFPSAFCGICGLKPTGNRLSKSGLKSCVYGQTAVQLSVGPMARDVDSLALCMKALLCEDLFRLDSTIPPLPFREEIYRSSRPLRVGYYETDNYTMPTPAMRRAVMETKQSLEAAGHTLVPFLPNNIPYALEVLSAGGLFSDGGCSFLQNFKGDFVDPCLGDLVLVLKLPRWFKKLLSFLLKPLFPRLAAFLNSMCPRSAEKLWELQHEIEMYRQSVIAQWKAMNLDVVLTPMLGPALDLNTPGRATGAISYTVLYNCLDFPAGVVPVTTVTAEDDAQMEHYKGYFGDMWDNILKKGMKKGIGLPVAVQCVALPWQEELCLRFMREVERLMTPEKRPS
Nature of the series: Inhibition of FAAH in mouse brain at 10 uM in presence of FP-rhodamine by competitive activity-based protein profiling method. In kind it is tissue-based. The method in brief: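 Competitive ABPP on human and mouse brain, liver and heart proteomes (membrane and soluble fractions), exposed to compound at 10 or 100 μM or to DMSO. Serine hydrolases were then labeled with FP-rhodamine. Gels were read by fluorescence scanning, and loss of band labeling (FAAH or other hydrolases by kDa) was judged.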

Series [11] has as its system Mus musculus. The series can be described thus: Antinociceptive activity in C57BL6/J mouse assessed as thermal tail immersion at 1 to 10 mg/kg, po administered for 4 hrs. The conditions noted are these: dose 1-10 mg/kg. In kind it is functional, organism-based. In short, it runs like this: (§3)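 Male C57BL/6J mice, 7 weeks old, n = 8/group, dosed orally at 1 or 10 mg/kg in PEG 300 (4 ml/kg). Tetrad tested 4 h postdose: locomotor activity, tail-immersion thermal nociception, catalepsy (assessed 60 s), body temperature. Means ± S.E.M. versus vehicle.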

The test system of series [12] is Mus musculus. Nature of the series: Antinociceptive activity in C57BL6/J mouse assessed as increased tail withdrawal latency at 1 to 10 mg/kg, po administered for 4 hrs. In kind it is functional, organism-based. The conditions noted are these: dose 1-10 mg/kg. In short, it runs like this: as §3
Series [13] deals with Rattus norvegicus. Nature of the series: Antihyperalgesic activity in MIA induced Sprague-Dawley rat assessed as increased joint compression thresholds at 3 mg/kg, po administered once daily for 3 consecutive days and measured after 2 to 4 hrs. Format: functional, organism-based. The following applies: time 3.0 day. The method in brief: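 Male Sprague-Dawley rats (220–270 g), isoflurane-anesthetized, given 2 mg MIA in 0.9% saline (50 μl) intra-articular into the knee. From day 14, oral dosing at 10 ml/kg once daily for 3 days in 4% 2-hydroxypropyl-β-cyclodextrin/1% ethanol in 0.01 M HCl. Celecoxib 30 mg/kg in 0.5% methylcellulose twice daily. Joint compression threshold by digital Randall-Selitto at 2 and 4 h postdose on days 1 and 3; n = 10/group.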

Series [14] deals with Rattus norvegicus. The series can be described thus: Antihyperalgesic activity in CFA induced Sprague-Dawley rat assessed as inhibition of mechanical allodynia at 1 mg/kg, po measured for 1 to 24 hrs by von frey test. The conditions noted are these: time 1-24 hrs. In kind it is functional, organism-based. The method in brief: as §2

Take `O=C(Nc1cccnn1)N1CCC(=Cc2cccc(Oc3ccc(C(F)(F)F)cn3)c2)CC1`: in series [1], the IC50 (commonly the concentration at which inhibition is half-maximal) is 26.7 nM. The inhibition entry in series [2], in series [6], in series [7], in [9] and in series [10] was “Active” in each case. The molecule further gave a concentration in [3] of 34.7 nM. The same molecule returned a concentration at 4 h in series [4] of 540 nM. Further, the outcome in the series on Rattus norvegicus [5], in the series on Rattus norvegicus [13] and with Rattus norvegicus [14] was Active. Also, in series [8], the Kp (usually the ratio of the level in a tissue or fluid to that in plasma or blood) at 4 h was determined as 1.6. Besides, the Activity entry with Mus musculus [11] and with Mus musculus [12] was “Toxic” throughout.
